Experimental data reported in PubChem BioAssay AID635 (SRMLSC, 2007).
About 40 (3%) of roughly 1,300 compounds were called active. The rule behind the calls is not given here. The list is a sample of the results. Results with a measured potency or affinity are listed apart.

Test: growth inhibition of wild-type E. coli BW25113 pool, dose response, OD615 (AID 635);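 note: growth measured after 20 h with compound at 37 °C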
Conditions: pooled mutant strains; at 100 µM (top of the series)
Summary of the method: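 Material: Keio BW25113 knockout pool, 1,275 strains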

SMILES	growth inhibition
Oc1ccccc1-c1cc(-c2ccc3c(c2)OCCO3)n[nH]1	5.21% (inactive)
COc1cccc(-c2cc(C(=O)N3CCc4ccccc4C3)no2)c1	-1.57% (inactive)
Cc1cc(N2CCCCC2)n2ncc(-c3ccccc3)c2n1	1.76% (inactive)
CCOc1cc(S(=O)(=O)N2CCN(Cc3ccccc3)CC2)ccc1Br	-3.26% (inactive)
COc1ccc2[nH]c(=O)c(CN(C(=O)NC3CCCCC3)C3CCCCC3)cc2c1	-1.14% (inactive)
CCOC(=O)c1sc(NC(=O)CSc2n[nH]c(-c3ccccc3)n2)c(C#N)c1C	1.14% (inactive)
CCOC(=O)c1nnn(-c2nonc2-n2cccc2)c1CN1CCC(C)CC1	3.87% (inactive)
CCOC(=O)c1c(NS(=O)(=O)c2cccc(OC)c2)sc2c1CCC2	0.74% (inactive)
Cc1ccc(C)c(N2CCN(C(=O)c3ccc(NS(=O)(=O)c4c(C)noc4C)cc3)CC2)c1	3.98% (inactive)
Cc1nc2c(C(=O)NCc3ccc4c(c3)OCO4)c[nH]n2c(=O)c1Cc1ccccc1F	0.56% (inactive)
CCOc1ccc(S(=O)(=O)Nc2cccc(Cl)c2)cc1	12.8% (inactive)
CCn1cc(C(=O)Nc2nncs2)c(=O)c2cc(F)c(N3CCN(C(=O)c4ccco4)CC3)cc21	15.6% (inactive)
O=c1c2c(nc3n1CCCCC3)-c1ccccc1CC21CCCC1	-5.17% (inactive)
Brc1cc(Br)c2ncnc(N3CCCCC3)c2c1	1.95% (inactive)
CN1/C(=C\C(=O)COc2ccc3c(c2)OCO3)C(C)(C)c2ccccc21	-6.25% (inactive)
CCOC(=O)c1ccc(N2C(=O)c3n[nH]c(C)c3C2c2ccc(OC)cc2OC)cc1 (stereo not given)	-0.55% (inactive)
Cc1ccccc1OCCCN1C(=O)C(=O)c2cccc(C)c21	-1.21% (inactive)
COc1ccc2[nH]c3c(=O)n(CCCCC(=O)NCCN4CCCC4)c(=S)[nH]c3c2c1	-2.44% (inactive)
O=C(NC12CC3CC(CC(C3)C1)C2)c1ccccc1O	8.6% (inactive)
Cc1cccc(Nc2nc(-c3ccccn3)cs2)n1	-0.44% (inactive)
Cc1cccc(Nc2nc(NCc3ccco3)nc(N3CCOCC3)n2)c1	0.54% (inactive)
Clc1ccc(OCc2nc(-c3ccccn3)n[nH]2)cc1	3.08% (inactive)
OCCn1c(-c2ccc3c(c2)OCO3)csc1=Nc1ccccc1	-0.74% (inactive)
CCOc1cccc(NC(=O)C2CC(=O)N(C)C(=Nc3cccc(F)c3)S2)c1 (stereo not given)	-8.98% (inactive)

SMILES	growth inhibition
Cc1ccc(SCC(=O)N(Cc2nc(-c3ccccc3)no2)C(C)C)cc1	3.99% (inactive)
Cn1c(-c2ccc3c(c2)OCO3)cnc1N	-1.76% (active)
CC(C)OCCCNc1ncnc2c1[nH]c1ccccc12	0.81% (inactive)
COc1ccc(-c2[nH]c(-c3cccc(OC)c3)nc2SCC(=O)NCc2ccco2)cc1	-2.87% (inactive)
COc1ccc(Cn2c(=O)sc3ccccc32)cc1	2.87% (inactive)
Cc1ccc(-n2c(C)cc(C3N=C(N)Nc4nc5ccccc5n43)c2C)c(C)c1 (stereo not given)	6.51% (inactive)
Cc1ccc2[nH]c(=O)c(C(c3nnnn3C3CCCC3)N(Cc3cccnc3)Cc3ccco3)cc2c1 (stereo not given)	0.6% (inactive)
CCc1ccccc1N(C)C(=O)CCc1nc(-c2ccc(C)cc2)no1	-3.1% (inactive)
CN(C)c1nc(SCCOC(=O)Nc2ccccc2)nc(N(C)C)n1	3.85% (inactive)
CCn1cc(C(=O)O)c(=O)c2cc(OC)ccc21	-5.37% (inactive)
COC(=O)c1ccc(OC)c(CSc2nnc(COc3ccccc3)o2)c1	0.08% (inactive)
O=C(NC1CCCCCCC1)c1ccccc1O	0.38% (inactive)
CCc1ccc2oc(=O)cc(CN(C)Cc3ccccc3)c2c1	0.54% (inactive)
CC(C)C(c1nnnn1C1CCCC1)N1c2ccccc2CC1C (stereo not given)	0.18% (inactive)
Cc1ccc(Cl)cc1NC(=O)CC(O)(C(F)(F)F)C(F)(F)F	15.3% (inactive)
Cc1cccc(N2CCN(C(=O)C34CC5CC(CC(C5)C3)C4)CC2)c1C	4.49% (inactive)
Cc1cc(NC(=O)C2CCCCC2)nc2c1c(=O)oc1ccccc12	-2.5% (inactive)
Cc1cccc(NC(=O)CSc2nnc(-c3cc(C)n(-c4ccccc4)c3C)o2)c1C	0.15% (inactive)
CN1CCN(CC(=O)N2CCn3c4c(c5cc(C6CCCCC6)ccc53)CCCC42)CC1 (stereo not given)	1.85% (inactive)
COc1cc2cc(C(c3nnnn3C3CCCCC3)N(C)C3CCCCC3)c(=O)[nH]c2cc1OC (stereo not given)	-2.92% (inactive)
COc1ccc(S(=O)(=O)N(Cc2cccs2)C2CCCC2)cc1	3.24% (inactive)
CC1CCCC(C)N1C(=O)CN1C(=O)C(C)(C)Oc2ccc(C(=O)NC3CCCCC3)cc21 (stereo not given)	-0.3% (inactive)
O=c1n(Cc2ccccc2)c2cc(Cl)cnc2n1Cc1ccccc1	-2.48% (inactive)
COCCCN1C(=O)c2[nH]nc(-c3ccccc3O)c2C1c1ccc(Cl)cc1 (stereo not given)	-4.43% (inactive)

SMILES	growth inhibition
O=C(c1ccco1)N1CCN(c2c(-c3ccccc3)c3cc(Cl)ccc3[nH]c2=O)CC1	0.97% (inactive)
COC(=O)c1cccc(-n2nnnc2SCC(=O)Nc2nc3c(s2)CCCC3)c1	-0.44% (inactive)
CCOC(=O)c1cnc(-n2nc(C)cc2C)nc1NCc1ccccc1	0.66% (inactive)
COc1cccc(-c2cc(C(=O)N3CC4(C)CC3CC(C)(C)C4)no2)c1 (stereo not given)	0.09% (inactive)
COc1ccccc1-c1noc(CCC(=O)Nc2cccc(C(F)(F)F)c2)n1	9.08% (inactive)
O=C(Nc1nc(SCc2ccc(F)cc2)ns1)c1ccco1	8.93% (inactive)
Cc1cccc(S(=O)(=O)Nc2nc3ccccc3nc2NCc2ccco2)c1	2.5% (inactive)
CC1=C(C(=O)OC2CCCCCCC2)C(c2cccc(O)c2)NC(=O)N1 (stereo not given)	3.15% (inactive)
Clc1ccc(Cl)c(-c2nn3c(COc4ccccc4)nnc3s2)c1	2.46% (inactive)
N#Cc1ccc(CSc2nnc(-c3cccs3)n2-c2ccccc2)cc1	-1.14% (inactive)
N#Cc1ccc(NC(=O)Nc2ccc(Cl)cc2)cc1	12.7% (inactive)
c1ccc2oc(SCc3nc4ccccc4s3)nc2c1	-0.66% (inactive)
Cc1ccc(SC/C(O)=C(\C#N)c2nc3ccccc3s2)cc1	0.79% (inactive)
Fc1ccc(Br)cc1C1C=C(c2ccc(Br)s2)Nc2ncnn21 (stereo not given)	-4.11% (inactive)
CN(Cc1ccccc1)C(=O)CSc1nc2ccccc2c(=O)n1Cc1ccco1	4.9% (inactive)
CCOC(=O)N1CCN(c2nc3ccccc3nc2C(C#N)S(=O)(=O)c2ccc(C)cc2)CC1 (stereo not given)	-1.57% (inactive)
Cc1cccc(N(C)C(=O)c2cc3cc4ccc(C)cc4nc3o2)c1	-7.96% (inactive)
CC(C)(C)n1nnnc1C(c1cccs1)N(Cc1ccccc1)Cc1cccnc1 (stereo not given)	3.16% (inactive)
CCOc1cc(C)c(C(C)C)cc1S(=O)(=O)N1CC(C)OC(C)C1 (stereo not given)	3.51% (inactive)
OC(COc1ccc(Cl)c2ccccc12)CN1CCN(c2ccccn2)CC1 (stereo not given)	-3.05% (inactive)
O=C(CSc1nnnn1C1CCCCC1)Nc1nc2c(s1)CCCC2	-0.43% (inactive)
Cc1ccc(C(c2nnnn2CCc2ccccc2)N2CCSCC2)cc1 (stereo not given)	-0.97% (inactive)
CC(=O)Nc1cccc(NC(=O)c2oc3ccccc3c2C)c1	2.78% (inactive)
COc1ccc(Oc2cn[nH]c2-c2ccc(O)cc2O)cc1	-1.15% (inactive)

SMILES	growth inhibition
COc1ccccc1N1CCN(C(=O)c2cc(-c3cccc(Cl)c3)on2)CC1	-2.98% (inactive)
Cc1csc(SCC(=O)Nc2nc(-c3ccccc3)cs2)n1	0.45% (inactive)
CCOC(=O)C1CCN(C(c2cccnc2)c2c(NC(=O)c3ccco3)sc(C)c2C)CC1 (stereo not given)	-3.15% (inactive)
O=C(Nc1nc2n(n1)C(c1ccc(Cl)cc1)CC(c1ccc(Cl)cc1)N2)c1ccco1 (stereo not given)	9.43% (inactive)
COc1cc(-c2nc(Cc3ccccc3Cl)no2)cc(OC)c1OC	-4.44% (inactive)
Cn1c(CSc2nc3ccccc3s2)nc2ccccc21	-7.99% (inactive)
CC(C)OCCCNc1ncnc2c1[nH]c1ccc(F)cc12	-0.56% (inactive)
Cc1c(NC(=O)Nc2ccc(Cl)c(Cl)c2)c(=O)n(-c2ccccc2)n1C	1.5% (inactive)
Cc1ccc(Nc2nc(CSc3nnnn3-c3ccccc3)cs2)cc1	-12.4% (inactive)
N#Cc1c(N)oc(-c2ccc3c(c2)OCO3)c1-c1ccc2c(c1)OCO2	1.41% (inactive)
COc1ccc(C(=O)Nn2cnc3scc(-c4cccs4)c3c2=O)c(O)c1	0.89% (inactive)
Cc1cc(C)c(C#N)c(SCC(=O)OC2CCCCC2)n1	4.58% (inactive)
CC(=O)c1c(O)cc(C)n(Nc2nc(C)cc(C)n2)c1=O	-5.46% (inactive)
c1ccc(-c2oc3ncnc(NCCCn4ccnc4)c3c2-c2ccccc2)cc1	13.2% (inactive)
COCc1nnc(NC(=O)c2ccc(S(=O)(=O)N(C)C3CCCCC3)cc2)o1	0.24% (inactive)
COc1ccc2nc(NC(=O)CSc3nnnn3C3CCCCC3)sc2c1	0.18% (inactive)
Cc1ccc(C(C(=O)NC2CCCC2)N(Cc2cccs2)C(=O)CNC(=O)c2cccs2)o1 (stereo not given)	5.18% (inactive)
Cn1c(C(=O)N2CCc3ccccc3C2)cc2oc3ccccc3c21	-4.13% (inactive)
N#Cc1c(NC(NC(=O)c2ccco2)C(=O)c2ccccc2)sc2c1CCCC2 (stereo not given)	1.57% (inactive)
Cc1ccccc1Cn1nc(C)c(NC(=O)c2noc3c2CCc2ccccc2-3)c1C	-4.26% (inactive)
Cc1onc(-c2ccccc2)c1C(=O)Nc1nnc(N(C)Cc2ccccc2)s1	-4.99% (inactive)
Cc1cc(C)c(O)c(-c2cc(C(=O)Nc3ccc(S(=O)(=O)N4CCOCC4)cc3)[nH]n2)c1	3.2% (inactive)
Cc1ccc(C)c(SCC(=O)Nc2nnc(-c3ccccc3)o2)c1	6.77% (inactive)
